# “Also recorded” adds a separate entry of the source.
# Experiments:
# human ClpXP [1] = assay: Steady state peptidase activity assay; type: biochemical
# human 20S proteasome = assay: Steady state peptidase activity assay; type: biochemical; details: 2 µM DBN93, 200 nM human 20S proteasome, 100 µM FRETN 89–98, 500 µM ATP
# In short: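 Run in 50 mM HEPES pH 8.0, 5 mM Mg(OAc)₂, 2 mM DTT at 37 °C, with reactions started by adding 20S proteasome. Cleavage was read as fluorescence emission at 420 nm (ex 320 nm). Rate was taken from the slope of the linear phase of the time course.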
# human Lon [2] = molecular target: T1, human Lon (Homo sapiens, UniProt P36776); assay: Time-dependent inhibition of human Lon peptidase activity; type: biochemical
# T1 sequence (P36776 68-959): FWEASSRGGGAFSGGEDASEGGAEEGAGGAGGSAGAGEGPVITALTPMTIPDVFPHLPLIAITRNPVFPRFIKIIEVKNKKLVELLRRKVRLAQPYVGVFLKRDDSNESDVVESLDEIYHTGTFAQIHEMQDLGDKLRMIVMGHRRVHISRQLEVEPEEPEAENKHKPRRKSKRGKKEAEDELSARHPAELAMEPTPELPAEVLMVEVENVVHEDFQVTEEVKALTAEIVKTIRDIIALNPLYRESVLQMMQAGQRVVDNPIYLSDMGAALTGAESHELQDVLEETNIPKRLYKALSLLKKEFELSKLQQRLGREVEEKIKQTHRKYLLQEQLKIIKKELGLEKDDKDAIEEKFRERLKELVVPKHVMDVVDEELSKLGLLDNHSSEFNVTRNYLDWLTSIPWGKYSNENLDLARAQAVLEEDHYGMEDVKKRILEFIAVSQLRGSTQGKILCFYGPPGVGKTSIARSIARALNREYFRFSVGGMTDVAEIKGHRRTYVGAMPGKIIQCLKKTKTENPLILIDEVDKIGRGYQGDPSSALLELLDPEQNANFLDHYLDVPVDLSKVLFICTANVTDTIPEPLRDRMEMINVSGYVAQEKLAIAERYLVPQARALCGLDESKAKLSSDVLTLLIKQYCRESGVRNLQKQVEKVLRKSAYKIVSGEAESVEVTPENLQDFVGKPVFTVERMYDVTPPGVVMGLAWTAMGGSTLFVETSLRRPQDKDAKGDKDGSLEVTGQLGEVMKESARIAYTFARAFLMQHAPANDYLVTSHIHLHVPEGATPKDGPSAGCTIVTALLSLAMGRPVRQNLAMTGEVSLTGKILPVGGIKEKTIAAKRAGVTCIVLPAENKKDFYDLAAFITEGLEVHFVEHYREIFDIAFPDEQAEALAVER
# human Lon [3] = molecular target: T1, human Lon; assay: Inhibition of α-casein degradation by hLon; type: biochemical; details: 10 µM DBN93, 10 µM casein, 1 µM hLon, 5 mM ATP, SDS-PAGE
# In short: (§1)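 Digests in 50 mM Tris pH 8.1, 15 mM Mg(OAc)₂, 5 mM DTT were run at 37 °C ±inhibitor. Aliquots were quenched with SDS loading dye at time points from 0 to 90 min, run on 12.5% SDS-PAGE and stained with Coomassie Blue.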
# human ClpXP [4] = assay: Inhibition of α-casein degradation by hClpXP; type: biochemical; details: 10 µM DBN93, 10 µM casein, 2 µM ClpX and 2 µM ClpP, 5 mM ATP, SDS-PAGE
# In short: as §1
# [5] = test system: HeLa mitochondrial lysate immunodepleted of Lon; assay: FRETN 89–98 cleavage in Lon-immunodepleted HeLa mitochondrial lysate; type: biochemical, human; details: 10 µM DBN93, 100 µM FRETN 89–98, 1 mM ATP; at least three trials
# In short: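 Affinity-purified anti-hLon was incubated overnight at 4 °C with HeLa mitochondria in 25 mM Tris pH 7.5, 100 mM NaCl, 0.1% Tween 20. Protein A agarose was pelleted, and the supernatant was desalted into 50 mM KPi pH 7, 20% glycerol, 0.1% Tween 20, then Bradford-quantified. Emission at 420 nm (ex 320 nm) was read for 1 hr.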
# [6] = test system: Lon in isolated rat liver mitochondria; assay: In organello degradation of 35S-labeled StAR in isolated mitochondria; type: cell-based
# In short: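 ³⁵S-Met StAR precursor was made by in vitro transcription and reticulocyte-lysate translation, then imported for 30 min at 30 °C into rat liver mitochondria (600 µg) in HSB buffer with ATP, GTP, NADH and creatine kinase system. Non-imported protein was removed with trypsin on ice, then trypsin inhibitor. Pellets were chased at 30 °C ±inhibitor, TCA-precipitated, run on 12% SDS-PAGE with autoradiography, and bands quantified. Mean of 3 independent experiments, SEM, Student's t-test.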
# S. Typhimurium Lon = details: cited from earlier work
# [7] = S. Typhimurium Lon, error s.e.m.
substance,measurement,setting,value
dansyl-YRGIT-Abu-B(OH)2 [DBN93],inhibition of hClpXP,human ClpXP [1]; general statement,does not inhibit this protease; also recorded: not inhibited
same,effect on cleavage of FRETN 89–98 by hClpXP,"human ClpXP [1]; up to 4 µM DBN93 (1 and 4 µM, Figure 5a)",not affected
same,inhibition of 20S proteasome catalyzed cleavage of FRETN 89–98,human 20S proteasome,inhibited the cleavage; also recorded: inhibits
same,time dependence of inhibition of hLon peptidase activity,"human Lon [2]; Figure 3, panel a",inhibited by DBN93 in a time-dependent manner
same,Ki* of hLon vs Ki* of bacterial Lon,human Lon [2]; overall inhibitor potency,comparable to the Ki* determined previously for bacterial Lon
same,inhibition of α-casein degradation by hLon,human Lon [3],inhibited α-casein degradation by hLon
same,inhibition of α-casein degradation by hClpXP,human ClpXP [4],not by hClpXP
same,effect on peptide cleavage in Lon-immunodepleted mitochondria,[5],no decrease in peptide cleavage
same,inhibition of StAR degradation in mitochondria,"[6]; 10 µM DBN93, 1 or 2 hr chase, rat mitochondria, n=3",inhibits degradation of StAR
same,penetration of mitochondrial membranes,"[6]; intact rat mitochondria, 10 µM DBN93, inferred from StAR degradation",can penetrate the mitochondrial membranes
same,inhibition of Lon,S. Typhimurium Lon; 4 µM DBN93 (condition of the hClpXP test),completely inhibited
same,k3,S. Typhimurium Lon; [7],1.0 ± 0.3 × 10^5 M^−1s^−1
same,k4,S. Typhimurium Lon; [7],0.022 ± 0.007 s⁻¹
same,k5,S. Typhimurium Lon; [7],0.0032 ± 0.0003 s⁻¹
same,k6,S. Typhimurium Lon; [7],0.00028 ± 0.00002 s⁻¹

# Reference: PMC3158820 (ACS chemical biology, 2011)
